This passage reports GI50, IC50 and Activity results from ChEMBL document CHEMBL4261600 (Eur J Med Chem, 2018).

Data set [1] concerns MV4-11. The experiment in a line: Antiproliferative activity against human MV4-11 cells after 72 hrs by Celltiter-Glo assay. Type of data set: functional. Particulars: MV4-11, 72 h. In outline: (§1)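 Cells seeded at 3000/well in 96-well plates, exposed to serially diluted compound for 72 h at 37 °C, 5% CO2. Viability read by CellTiter-Glo luminescence and normalized to DMSO control. GI50 derived from curve fit, mean of three independent measurements. Culture media: DMEM/10% FBS for adherent lines; IMDM for MV4-11 and MEC-1/2; RPMI 1640 for suspension lines and CHL.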
(In general: ATP-based viability assays read luminescence as a measure of living cells.)

Data set [2] is described as follows: Antiproliferative activity against Chinese hamster CHL cells after 72 hrs by Celltiter-Glo assay. Particulars: Cricetulus griseus.
In a further data set the target is CDK9/Cyclin K (Homo sapiens, UniProt P50750). In words: Inhibition of CDK9/Cyclin K (unknown origin) using PDKtide as substrate incubated at 37 degreeC for 1 hr followed by incubation at room temperature for 5 mins by ADP-Glo reagent based luminescence assay. Type of data set: protein-complex assay.
Data set [3] can be described thus: Antiproliferative activity against human MEC1 cells after 72 hrs by Celltiter-Glo assay. Type of data set: functional. Particulars: MEC1, 72 h. The method, boiled down: as §1
For data set [4], the system named is MV4-11. The experiment in a line: Induction of apoptosis in human MV4-11 cells assessed as decrease in c-MYC level at 0.01 uM after 24 hrs by immunoblotting analysis. Type of data set: functional, cell-based.
Data set [5] is filed under the species Homo sapiens. In words: Induction of apoptosis in human MEC1 cells assessed as decrease in c-MYC level at 0.01 uM after 24 hrs by immunoblotting analysis. Type of data set: functional, cell-based. On the technique in general: A western blot detects proteins with antibodies after separation by electrophoresis.
Another data set concerns A-431. In words: Antiproliferative activity against human A431 cells after 72 hrs by Celltiter-Glo assay. Type of data set: functional. The note with it: A-431, 72 h. The method, boiled down: as §1
The test system of the next data set is U-937. The experiment in a line: Antiproliferative activity against human U937 cells after 72 hrs by Celltiter-Glo assay. Type of data set: functional. The note with it: U-937, 72 h. In outline: as §1
Another data set has as its system A-375. In words: Antiproliferative activity against human A375 cells after 72 hrs by Celltiter-Glo assay. Type of data set: functional. The note with it: A-375, 72 h. In outline: as §1
Another data set has as its system MOLM-14. In words: Antiproliferative activity against human MOLM14 cells after 72 hrs by Celltiter-Glo assay. Type of data set: functional. The note with it: MOLM-14, 72 h. In outline:
as §1

The next data set concerns OCI-AML-3. In words: Antiproliferative activity against human OCI-AML3 cells after 72 hrs by Celltiter-Glo assay. Particulars: OCI-AML-3, 72 h. Type of data set: functional. The method, boiled down:
as §1

The nature of data set [6]: Antiproliferative activity against human MEC2 cells after 72 hrs by Celltiter-Glo assay. Type of data set: functional. The note with it: MEC2, 72 h. In outline:
as §1

A further data set deals with SKM-1. In words: Antiproliferative activity against human SKM1 cells after 72 hrs by Celltiter-Glo assay. Type of data set: functional. Particulars: SKM-1, 72 h. In outline: as §1
For a further data set, the system named is GISTT1. In words: Antiproliferative activity against human GISTT1 cells after 72 hrs by Celltiter-Glo assay. Type of data set: functional. The note with it: GISTT1, 72 h. In outline:
as §1

The subject of data set [7] is HL-60. The experiment in a line: Antiproliferative activity against human HL60 cells after 72 hrs by Celltiter-Glo assay. Type of data set: functional. Particulars: HL-60, 72 h. The method, boiled down:
as §1

Data set [8] has as its system HL-60. The experiment in a line: Induction of apoptosis in human HL60 cells assessed as decrease in c-MYC level at 0.01 uM after 24 hrs by immunoblotting analysis. Type of data set: functional, cell-based.
For another data set, the system named is Ramos. In words: Antiproliferative activity against human Ramos cells after 72 hrs by Celltiter-Glo assay. Type of data set: functional. In outline: as §1
The species entered for data set [9] is Homo sapiens. In words: Induction of apoptosis in human MEC1 cells assessed as decrease in MCL-1 level at 0.01 uM after 24 hrs by immunoblotting analysis. Type of data set: functional, cell-based.
The subject of data set [10] is MV4-11. The experiment in a line: Induction of apoptosis in human MV4-11 cells assessed as decrease in caspase-3 level after 24 hrs by immunoblotting analysis. Type of data set: functional, cell-based.
The test system of data set [11] is MV4-11. In words: Induction of apoptosis in human MV4-11 cells assessed as decrease in MCL-1 level at 0.01 uM after 24 hrs by immunoblotting analysis. Type of data set: functional, cell-based.
Data set [12] can be described thus: Antiproliferative activity against CHO cells after 72 hrs by Celltiter-Glo assay. Type of data set: cell-based, Cricetulus griseus. Particulars: chinese hamster. The method, boiled down:
as §1

The subject of a further data set is COLO 205. In words: Antiproliferative activity against human COLO205 cells after 72 hrs by Celltiter-Glo assay. Type of data set: functional. The note with it: COLO 205, 72 h. In outline:
as §1

A further data set relates to SK-N-BE(2)-M17. The experiment in a line: Antiproliferative activity against human BE(2)-M17 cells after 72 hrs by Celltiter-Glo assay. Type of data set: functional. The note with it: SK-N-BE(2)-M17, 72 h. In outline:
as §1

Data set [13] deals with HL-60. In words: Induction of apoptosis in human HL60 cells assessed as decrease in caspase-3 level after 24 hrs by immunoblotting analysis. Type of data set: functional, cell-based.
Another data set has as its system MOLM-13. In words: Antiproliferative activity against human MOLM13 cells after 72 hrs by Celltiter-Glo assay. Type of data set: functional. Particulars: MOLM-13, 72 h. The method, boiled down: as §1
Data set [14] has as its system HL-60. In words: Induction of apoptosis in human HL60 cells assessed as decrease in MCL-1 level at 0.01 uM after 24 hrs by immunoblotting analysis. Type of data set: functional, cell-based.
The species named for data set [15] is Homo sapiens. The experiment in a line: Induction of apoptosis in human MEC1 cells assessed as decrease in caspase-3 level after 24 hrs by immunoblotting analysis. Type of data set: functional, cell-based.

For orientation: GI50 means the concentration at which growth is held to half of that of the control. Low readings indicate greater sensitivity of the cells, high ones lower sensitivity of the cells. As a reminder, the IC50 is the concentration at which inhibition is half-maximal. Low values mean inhibition by little substance, high ones a need for much substance.

The source made the active and inactive calls. The rule behind the calls is not given here.

CDK9/Cyclin K, sequence (P50750 whole entry): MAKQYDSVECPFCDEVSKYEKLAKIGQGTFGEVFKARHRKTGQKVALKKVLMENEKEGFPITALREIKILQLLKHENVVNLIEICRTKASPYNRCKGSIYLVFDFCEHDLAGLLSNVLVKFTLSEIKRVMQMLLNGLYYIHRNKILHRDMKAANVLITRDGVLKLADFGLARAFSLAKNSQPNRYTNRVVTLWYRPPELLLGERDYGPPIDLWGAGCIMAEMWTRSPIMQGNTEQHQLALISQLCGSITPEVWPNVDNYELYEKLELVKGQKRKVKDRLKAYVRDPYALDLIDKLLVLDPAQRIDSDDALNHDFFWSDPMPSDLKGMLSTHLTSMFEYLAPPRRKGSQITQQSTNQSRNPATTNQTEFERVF
CDK9/Cyclin K, sequence (O75909 whole entry, further chain): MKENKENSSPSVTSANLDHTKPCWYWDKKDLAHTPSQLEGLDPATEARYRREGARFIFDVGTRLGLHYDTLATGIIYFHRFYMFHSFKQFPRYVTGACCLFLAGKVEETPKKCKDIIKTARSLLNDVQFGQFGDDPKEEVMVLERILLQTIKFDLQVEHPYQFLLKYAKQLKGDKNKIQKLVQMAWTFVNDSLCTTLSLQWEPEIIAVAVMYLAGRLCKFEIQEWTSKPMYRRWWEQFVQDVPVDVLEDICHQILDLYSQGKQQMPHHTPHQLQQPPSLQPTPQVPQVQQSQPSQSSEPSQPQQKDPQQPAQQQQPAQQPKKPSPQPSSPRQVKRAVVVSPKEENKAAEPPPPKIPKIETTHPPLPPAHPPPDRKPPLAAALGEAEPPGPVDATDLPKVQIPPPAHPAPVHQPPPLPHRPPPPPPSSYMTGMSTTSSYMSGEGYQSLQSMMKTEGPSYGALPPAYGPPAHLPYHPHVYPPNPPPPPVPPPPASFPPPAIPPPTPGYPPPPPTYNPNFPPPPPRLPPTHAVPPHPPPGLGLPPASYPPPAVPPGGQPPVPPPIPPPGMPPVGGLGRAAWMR

Take `Fc1cc(-c2csc(NCC3CCOCC3)n2)c(Cl)cn1`: the GI50 (in the data set with MV4-11 [1]; in data set [2]; in data set [3]) was more than 10000 nM in each case. This compound had an IC50 against CDK9/Cyclin K of 557 nM.

Turning to `COCCN[C@H]1CC[C@H](Nc2cc(-c3csc(NCC4CCOCC4)n3)c(C)cn2)CC1`, the GI50 was 1620 nM with MV4-11 [1], 5010 nM in [2] and 3560 nM in data set [3]. Besides, on CDK9/Cyclin K, half-maximal inhibition (IC50) was put at 253 nM.

Regarding `CCOCCN[C@H]1CC[C@H](Nc2cc(-c3csc(NCC4CCOCC4)n3)c(Cl)cn2)CC1`, the results for the GI50 (in the data set with MV4-11 [1]; in data set [2]; in data set [3]) were 497 nM, 2820 nM and 634 nM, respectively. Further, on CDK9/Cyclin K, 51 nM corresponded to half-maximal inhibition (IC50).

Turning to `COCCN[C@H]1CC[C@H](Nc2cc(-c3csc(NCC4CCCCC4)n3)c(Cl)cn2)CC1`, the GI50 worked out at 820 nM in the data set on MV4-11 [1], 8000 nM in data set [2] and 850 nM in data set [3]. For the same compound, on CDK9/Cyclin K, half-maximal inhibition (IC50) required 27 nM.

Consider `COCCN[C@H]1CC[C@H](Nc2cc(-c3csc(OCC4CCOCC4)n3)c(Cl)cn2)CC1`, for which the GI50 in the data set with MV4-11 [1] came to 570 nM; in data set [2], 3300 nM; in [3], 1400 nM. In addition, inhibition at CDK9/Cyclin K was half-maximal at 28 nM (IC50).

Consider `COC[C@H](C)N[C@H]1CC[C@H](Nc2cc(-c3csc(NCC4(C#N)CCOCC4)n3)c(Cl)cn2)CC1`, for which the GI50 in the data set on MV4-11 [1] was found to be 121 nM; in data set [2], 1250 nM; in data set [3], 537 nM. In addition, inhibition against CDK9/Cyclin K was half-maximal at 10 nM (IC50).

Regarding `COC[C@@H](C)N[C@H]1CC[C@H](Nc2cc(-c3csc(NCC4CCOCC4)n3)c(Cl)cn2)CC1`, the results for the GI50 (in the data set with MV4-11 [1]; in data set [2]; in data set [3]) were 140 nM, 1100 nM and 310 nM, respectively. The IC50 on CDK9/Cyclin K was 733 nM.

Regarding `N[C@H]1CC[C@H](Nc2cc(-c3csc(NCC4CCOCC4)n3)c(Cl)cn2)CC1`, the GI50 with MV4-11 [1] is 140 nM; in data set [2], 3500 nM; in [3] it was 270 nM. The compound also registered an IC50 against CDK9/Cyclin K of 22 nM.

With `COCCN[C@H]1CC[C@H](Nc2cc(-c3csc(NCC4CCC4)n3)c(Cl)cn2)CC1`, the GI50 in the data set with MV4-11 [1] was more than 10000 nM; in data set [2] it was 1290 nM; in data set [3] it was 2260 nM. On CDK9/Cyclin K, this compound came in with an IC50 of 107 nM.

Turning to `CCc1cnn2c(NCc3ccc[n+]([O-])c3)cc(N3CCCC[C@H]3CCO)nc12` [DINACICLIB], the outcome with MV4-11 [4], in the data set listed under Homo sapiens [5], in the data set on HL-60 [8], in the data set filed under Homo sapiens [9], with MV4-11 [11] and in the data set with HL-60 [14] was Active. Besides, the GI50 was 11 nM with A-431; 10 nM with U-937; 11 nM with A-375; 4.5 nM in the data set on MOLM-14; 13 nM in the data set with OCI-AML-3; 11 nM in data set [6]. For the same compound, the GI50 amounted to 11 nM with SKM-1; 8.8 nM with GISTT1; 8 nM in the data set with HL-60 [7]; 8.6 nM in the data set on Ramos; 6.8 nM in the data set on COLO 205; 3.6 nM in data set [3]. In addition, the GI50 worked out at 21 nM in the data set on SK-N-BE(2)-M17 and 3.3 nM in the data set on MOLM-13. Moreover, the Activity result in the data set on MV4-11 [10], in the data set with HL-60 [13] and in the data set listed under Homo sapiens [15] was “Dose-dependent effect” each time. In addition, growth in [12] was halved (GI50 at 72 h) at 160 nM.

Regarding `COC[C@@H](C)N[C@H]1CC[C@H](Nc2cc(-c3csc(NCC4(C#N)CCOCC4)n3)c(Cl)cn2)CC1` [TAMBICICLIB], the GI50 in the data set with MV4-11 [1] was found to be 14 nM; in [2] it was 1100 nM; in [3] it was 47 nM. In addition, half-maximal inhibition at CDK9/Cyclin K (IC50) was put at 9 nM.

Turning to `COC[C@H](C)N[C@H]1CC[C@H](Nc2cc(-c3csc(NCC4CCOCC4)n3)c(Cl)cn2)CC1`, the GI50 in the data set with MV4-11 [1] is 440 nM; in data set [2] it was 3600 nM; in data set [3], 1300 nM. Besides, on CDK9/Cyclin K, the IC50 was more than 10000 nM.

Turning to `COCCN[C@H]1CC[C@H](Nc2cc(-c3csc(SCC4CCOCC4)n3)c(Cl)cn2)CC1`, the results for the GI50 (in the data set on MV4-11 [1]; in data set [2]; in [3]) were 340 nM, 5600 nM and 800 nM, respectively. For the same compound, the IC50 against CDK9/Cyclin K is 14 nM.

For the compound `CC(C)(C)OC(=O)Nc1nc(-c2cc(F)ncc2Cl)cs1`, the GI50 (in the data set on MV4-11 [1]; in [2]; in [3]) was more than 10000 nM each time. Besides, on CDK9/Cyclin K, the IC50 was more than 10000 nM.

Consider `O=C(N[C@H]1CC[C@H](Nc2cc(-c3csc(NCC4CCOCC4)n3)c(Cl)cn2)CC1)C1CC1`, for which the GI50 (with MV4-11 [1]; in data set [2]; in data set [3]) was more than 10000 nM throughout. This compound came in with an IC50 against CDK9/Cyclin K of 150 nM.

For the compound `COCCN[C@H]1CC[C@H](Oc2cc(-c3csc(NCC4CCOCC4)n3)c(Cl)cn2)CC1`, the GI50 is 7700 nM with MV4-11 [1], more than 10000 nM in [2] and more than 10000 nM in [3]. For the same compound, the IC50 at CDK9/Cyclin K was 1670 nM.
